An excerpt weighted towards active compounds, which were near 2.8% of everything screened.
EBI2 antag – EBI2 (human) antagonism | P32249 | EBI2 beta-arrestin recruitment, luminescence, 7a,25-OHC stimulated | inhibition, % at 5 µM | actives 0.81% (n = 360,000) | AID 651636; in the data active = inhibition above about 38%;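 note: enzyme fragment complementation signal reports receptor beta-arrestin coupling in cells; 0% = agonist plus DMSO wells and 100% = wells without agonist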
HTR2A ag – activates the mouse 5-HT2A serotonin receptor; actives 0.66% (n = 360,000); CHO-K1 mHTR2A beta-arrestin complementation, luminescence; percent of 30 µM serotonin response; AID 624169; activation, % at 7.6 µM; P35363;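 active = activation above a run cutoff, the mean activation of all tested compounds plus 3 SD, cut at about 14% in these data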;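 note: 0% = plate median of compound wells and 100% = 30 µM serotonin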
MC4R barr agon – agonists of human melanocortin 4 receptor (MC4R) beta-arrestin; P32245; U2OS MC4R beta-arrestin complementation, luminescence; percent of melanotan II response, DMSO zero; activation, % at 8.9 µM; actives 0.98% (n = 360,000);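 active = activation above a per-plate cutoff, the mean activation of sample wells on that plate plus 3 SD, cut at about 8% in these data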
MC4R antag cAMP – antagonists of human melanocortin 4 receptor (MC4R) | P32245 | inhibition, % at 6.5 µM | actives 0.48% (n = 360,000) | MC4R-expressing cells, MTII-stimulated cAMP, LANCE TR-FRET;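 active = inhibition above its plate's cutoff, the mean of tested wells on that plate plus 3 SD, cut at about 29% in these data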;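 note: 0% = Melanotan II alone and 100% = Melanotan II plus saturating MCL0020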
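System: U2OS-MC4R stable cell line; Technique: Eu-cAMP/anti-cAMP TR-FRET, emission 671 nm; Repeats: single well per compound; Also added: Melanotan II; Dosing: one concentration, 6.5 µM nominal; Schedule: 30-min compound, 1-h challenge, 1-h detection, room temperature.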
MC4R barr ag – human MC4R beta-arrestin agonism confirmation; shares compounds with MC4R barr agon; U2OS MC4R beta-arrestin recruitment, luminescence; scaled DMSO 0%, Melanotan II 100%; activation, % at 8.9 µM; actives 31% (n = 2,400);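 active = mean activation across replicates above the hit cutoff set in the earlier primary screen, cut at about 8% in these data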
MOR-DOR barr ag – counter-screen for MC4R agonists: agonists of mu-delta opioid heterodimer. shares compounds with MC4R barr agon. U2OS PathHunter beta-arrestin, beta-gal luminescence; percent of deltorphin B response, DMSO zero. activation, % at 9.2 µM. actives 5.8% (n = 2,400). AID 602194;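 active = mean activation across replicates exceeds the hit threshold derived in the earlier primary screen, cut at about 18% in these data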;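 note: 100% = deltorphin B at 0.9 µM final and 0% = DMSO alone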
Target sequence (P35372 whole entry, looked up): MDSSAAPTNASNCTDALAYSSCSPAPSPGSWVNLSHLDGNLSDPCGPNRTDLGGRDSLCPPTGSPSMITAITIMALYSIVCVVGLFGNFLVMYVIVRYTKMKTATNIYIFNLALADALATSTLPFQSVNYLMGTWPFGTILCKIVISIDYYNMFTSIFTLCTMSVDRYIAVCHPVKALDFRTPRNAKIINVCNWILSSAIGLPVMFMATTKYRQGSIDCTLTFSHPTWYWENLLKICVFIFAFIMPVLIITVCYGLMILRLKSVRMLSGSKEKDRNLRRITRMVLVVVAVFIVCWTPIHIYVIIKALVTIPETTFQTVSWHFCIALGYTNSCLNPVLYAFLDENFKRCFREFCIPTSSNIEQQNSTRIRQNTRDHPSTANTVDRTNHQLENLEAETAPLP
Target sequence (P41143 whole entry, looked up): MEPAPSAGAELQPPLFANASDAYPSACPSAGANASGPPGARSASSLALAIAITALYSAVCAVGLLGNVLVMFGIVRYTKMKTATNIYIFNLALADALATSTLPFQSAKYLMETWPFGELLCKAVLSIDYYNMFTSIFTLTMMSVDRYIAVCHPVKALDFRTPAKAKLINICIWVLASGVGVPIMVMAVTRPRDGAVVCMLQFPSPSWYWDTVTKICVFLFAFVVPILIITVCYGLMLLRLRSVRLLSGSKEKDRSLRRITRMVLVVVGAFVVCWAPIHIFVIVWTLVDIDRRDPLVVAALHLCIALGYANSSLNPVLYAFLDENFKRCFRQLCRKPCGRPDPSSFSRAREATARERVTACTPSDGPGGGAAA
Numbers without * were called inactive; nt = no result given.

SMILES | EBI2 antag | HTR2A ag | MC4R barr agon | MC4R antag cAMP | MC4R barr ag | MOR-DOR barr ag
CCOC(=O)c1c(-c2ccccc2)oc2ccc(OCC(O)CNCCN(C)C)cc12 (configuration not stated) | -4 | -6 | -2 | 4 | nt | nt
O=C(NN(Cc1ccccc1)Cc1ccccc1)c1ccccc1 | 12 | -5 | -2 | 11 | nt | nt
CCOC(=O)c1cc(-c2ccccc2)sc1NC(=O)COC(=O)c1cccc(S(N)(=O)=O)c1 | 8 | 4 | 16* | -13 | 19* | 22*
NC(=O)C(NN=C(c1ccccc1)c1ccccc1)c1ccccc1 (configuration not stated) | -4 | -8 | -2 | 7 | nt | nt
O=C(COc1ccc2ccc(=O)oc2c1)Nc1ccc(N2CCCCC2)cc1 | -3 | 5 | 16* | 5 | 9.1* | 9
Oc1ccc(N=Nc2c(O)ccc3ccccc23)cc1 | 23 | -9 | -4 | -4 | nt | nt
CC(=O)Nc1cc(-c2ccc(N)cc2)cn2c(-c3cccc(C(F)(F)F)c3)cnc12 | 9 | -2 | 11* | 17 | 12* | 3
CC(=O)c1cc2c(cc1NC(=O)c1ccc(C)cc1)OCCO2 | 23 | 5 | 9.6* | 1 | 2 | 1
Cc1ccsc1/C=N/n1c(-c2cc(-c3ccccc3)n[nH]2)n[nH]c1=S | 42 | 1 | 12* | 12 | -3 | 4
Cc1c(C(=O)Nc2cccc([N+](=O)[O-])c2)csc1-c1ccccc1 | 22 | 2 | 14* | 3 | 2 | 10
Cc1cc(SCC(=O)OC/C(O)=C(\C#N)c2nc3ccccc3[nH]2)c(C)cc1Br | -7 | 7 | 1 | 8 | nt | nt
O=C(Cc1ccccc1)NC1CCCCC1 | -1 | 1 | 1 | 6 | nt | nt
COc1ccc(C(=O)Nc2ccccc2C(=O)Nc2cccnc2)cc1 | 5 | -3 | 0 | -3 | nt | nt
CN(Cc1ccccc1)C(=O)c1cccc(NC(=O)Cc2ccc(NC(=O)C3CCCN(C(=O)C4CCC4)C3)cc2)c1 (configuration not stated) | 0 | -4 | 1 | 9 | nt | nt
C/C(=N/NC(=O)Nc1ccccc1)c1ccc(C)cc1 | 15 | -3 | 11* | 2 | -1 | 3
CC(C)(C)c1ccc(C(=O)NC(=S)Nc2ccc(N3CCOCC3)cc2)cc1 | -7 | 0 | 1 | 6 | nt | nt
CC1=C(C(=O)N2CCCCCC2)CC(CC(=O)NCc2ccco2)C(=O)N1Cc1ccccc1 (configuration not stated) | -10 | -1 | nt | nt | nt | nt
N#C/C(=C(/O)COC(=O)CSc1ccc(Cl)cc1)c1nc2ccccc2[nH]1 | -8 | 5 | 9.7* | 3 | -4 | 4
O=C(COc1ccc(-c2ccccc2)cc1)N/N=C/c1cc(O)ccc1Br | 6 | 0 | 37* | 0 | 13* | 5
Cc1ccc([N+](=O)[O-])cc1NC(=S)NC(=O)c1c(Cl)cnn1C | 4 | 2 | 18* | 21 | 0 | 4
Cc1ccc(CN2C(=O)CNC2=S)cc1 | 0 | -1 | 2 | 2 | nt | nt
O=c1c2c([N+](=O)[O-])cc([N+](=O)[O-])cc2sn1Cc1ccccc1 | 6 | 6 | -2 | 10 | nt | nt
COc1ccc(C(=O)Nc2cccc([N+](=O)[O-])c2)cc1Br | 9 | -2 | 22* | -10 | 8.9* | 13
O=C(Cn1c(=O)n(CC2CCCO2)c(=O)c2ccccc21)c1ccc(Cl)c(Cl)c1 (configuration not stated) | 3 | 7 | 11* | 6 | -1 | 3
CCCCCCCCN1C(=O)[C@H](CC(=O)NCc2cccc3ccccc23)C[C@@]2(C(=O)OC)CC(C)(C)CC=C12 | 26 | -9 | nt | nt | nt | nt
SMILES | EBI2 antag | HTR2A ag | MC4R barr agon | MC4R antag cAMP | MC4R barr ag | MOR-DOR barr ag
CCCNC(=O)Nc1nc2ccccc2s1 | -1 | 0 | 1 | -5 | nt | nt
CCCNC(=O)c1ccc(-c2nc3ccccc3s2)s1 | 3 | -1 | 11* | 11 | -2 | 11
Cc1ccc(C(C)C)c(OCc2nn(CC(=O)c3ccc(OC(F)F)cc3)c3[n+]2CCCCC3)c1 | 3 | -8 | 20* | 16 | 14* | 25*
O=C(/C=C/c1ccc(Cl)cc1)Nc1ccccc1N1CCOCC1 | 20 | -5 | 9.7* | 2 | 3 | 2
CCNC(=O)C1CCCN(C(=O)c2cc(F)cc(F)c2)CC1 (configuration not stated) | 4 | 6 | -1 | 5 | nt | nt
CC(=O)Nc1cc(-c2ccc(N)nc2)cn2c(-c3cccc(C(F)(F)F)c3)cnc12 | 18 | -2 | 19* | 1 | 9.8* | 3
Cc1ccc(Cn2c(Sc3ncccn3)nc3c2c(=O)[nH]c(=O)n3C)cc1 | -1 | -2 | -1 | -7 | nt | nt
CCCC1NC(=O)c2cccnc2-n2c1nc1ccc(OC)cc1c2=O (configuration not stated) | -12 | -2 | 0 | 7 | nt | nt
COc1ccc(NC(=O)COC(=O)c2ccc(OCc3ccccc3Cl)c(OC)c2)c(OC)c1 | -2 | 0 | 3 | 2 | nt | nt
O=C(COc1ccccc1Cl)Nc1ccc2oc(=O)ccc2c1 | -9 | 0 | 12* | -4 | 7 | 6
O=C1NC[C@H](CCCCN2CCN(CCc3ccccc3)C(=O)C2=O)N(CCc2ccccc2)C1=O | -2 | -2 | nt | nt | nt | nt
CCCCC(=O)Nc1nnc(S(=O)(=O)N(CC)c2ccc(OC)cc2)s1 | 3 | 0 | 3 | 0 | nt | nt
CCN(C(=S)Nc1cccc2ccccc12)c1ccccc1 | -11 | 0 | -1 | -13 | nt | nt
O=C(/C=C/c1ccc(Cl)cc1)Nc1ccc(N2CCOCC2)cc1 | 31 | -2 | 2 | 4 | nt | nt
O=C1COc2ccc(C(=O)COC(=O)c3sc4ccccc4c3Cl)cc2N1 | -1 | -2 | 12* | 2 | 4 | 4
CCCCCCOc1ccc(/C(C)=N/NC2=NCCN2)cc1[N+](=O)[O-] | -7 | -9 | 14* | 4 | 12* | 10
COc1ccc(NC(=O)c2ccccc2NC(=O)CSc2ccc(Cl)cc2)cc1 | 10 | 0 | 0 | -5 | nt | nt
S=c1[nH]nc(-c2cc(-c3ccccc3)n[nH]2)n1/N=C/c1ccc(Br)s1 | 16 | 5 | 33* | 6 | 2 | 2
COc1ccc(NC(=O)c2ccccc2NC(=O)CSc2ccccc2)cc1 | 3 | -3 | 13* | 1 | -1 | 5
Cc1cccc(NC(=S)NC(C)CCc2ccccc2)c1 (configuration not stated) | 1 | -5 | 21* | 0 | 2 | 8
CCCNC(=O)C(Cc1ccc(Cl)cc1)NC(=O)c1ccc(-c2ccccc2)cc1 (configuration not stated) | 9 | 4 | 14* | 5 | 2 | 17
COc1cc(C(=O)OCC(=O)Nc2cc(C)on2)ccc1OCc1ccccc1Cl | 7 | -1 | 18* | 16 | 3 | 2
COc1ccccc1CNc1nc2cc(-c3ccsc3)sc2c(=O)n1C | 3 | -10 | -1 | 11 | nt | nt

Screening data from PubChem.
